Data set [1] in a line: Selectivity index, ratio of IC50 for cytotoxicity against CHO cells to IC50 for antiproliferative activity against A2780 cells. In kind it is toxicity, cell-based. As to conditions: Chinese hamster (CHO cells); human (A2780 cells), CHO cells versus A2780 cells; read-out: Ratio IC50. A digest of the protocol: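 Selectivity factor is the IC50 in CHO cells over the IC50 in A2780 cells. Both were measured after 48 h of continuous treatment by MTT.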

A short description of data set [2]: Selectivity index, ratio of IC50 for cytotoxicity against BGM cells assessed as reduction in cell viability in dark to IC50 for cytotoxicity against human HeLA cells assessed as reduction in cell viability in dark. In kind it is toxicity, cell-based. The following applies: African green monkey (BGM cells), BGM cells versus HeLa cells, read-out: Ratio IC50. A digest of the protocol:
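Selectivity factor is the dark IC50 in BGM normal renal cells over the dark IC50 in HeLa cells. Both come from the MTT phototoxicity procedure without irradiation.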

Data set [3] concerns HeLa. Nature of the data set: Induction of ROS generation in human HeLa cells at 5 uM incubated for 1 hr in dark followed by irradiation with visible light for 1 hr under hypoxic condition in presence of 5 mM NAC by DCFH-DA staining based flow cytometric analysis. In kind it is functional, cell-based. The following applies: time 2.0 hrs. A digest of the protocol: (§1)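 HeLa cells were seeded at 2 × 10^4/well for 24 h under 21% or 2% O2. They were co-treated with 5 μM compound plus a scavenger, which stayed present throughout: NAC 5 mM, NaN3 5 mM, mannitol 50 mM, tiron 5 mM, sodium pyruvate 10 mM or Trolox 0.1 mM. Cells were held 1 h dark, then 1 h under visible light, stained 30 min with 10 μM DCFH-DA, trypsinized and analysed by flow cytometry. At least two independent experiments, n = 3.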

In data set [4] the test system is HeLa. Nature of the data set: Induction of ROS generation in human HeLa cells assessed as increase in intracellular ROS level at 5 uM incubated for 1 hr in dark followed by irradiation with visible light for 1 hr under hypoxic condition by DCFH-DA staining based flow cytometric analysis. It is filed as functional, cell-based. As to conditions: time 2.0 hrs. A digest of the protocol: as §1

Data set [5] deals with HeLa. Nature of the data set: Induction of ROS generation in human HeLa cells at 5 uM incubated for 1 hr in dark followed by irradiation with visible light for 1 hr under hypoxic condition in presence of NaPyr by DCFH-DA staining based flow cytometric analysis. In kind it is functional, cell-based. As to conditions: time 2.0 hrs. The method, boiled down:
as §1

For data set [6], the system named is HeLa. Nature of the data set: Induction of autophagy in human HeLa cells […] pretreated with wortmannin for 1 hr followed by irradiation schedule for 1 hr by MDC staining based confocal microscopic analysis. In kind it is functional.
Data set [7] deals with HeLa. Nature of the data set: Induction of ROS generation in human HeLa cells at 5 uM incubated for 1 hr in dark followed by irradiation with visible light for 1 hr under normoxic condition in presence of Trolox by DCFH-DA staining based flow cytometric analysis. In kind it is functional, cell-based. As to conditions: time 2.0 hrs. A digest of the protocol: as §1
Data set [8] is described as follows: Drug uptake in mitochondria of human HeLa cells assessed as drug accumulation at 1 uM measured after 30 mins by confocal microscopic analysis. It is filed as ADME. The following applies: 0.5 h. A digest of the protocol:
(§2)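 HeLa cells in high-glucose DMEM with 10% fetal calf serum were seeded on glass-bottom dishes for 24 h, then loaded with compound for 30 min at 37 °C. They were washed three times with DPBS and kept in phenol-red-free low-glucose DMEM. Live cells were imaged by confocal microscopy at 37 °C with 5% CO2, excited at 561 nm, with emission collected from 570 to 670 nm.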

Data set [9] concerns HeLa. Nature of the data set: Induction of ROS generation in human HeLa cells at 5 uM incubated for 1 hr in dark followed by irradiation with visible light for 1 hr under normoxic condition in presence of 5 mM NAC by DCFH-DA staining based flow cytometric analysis. In kind it is functional, cell-based. As to conditions: time 2.0 hrs. The method, boiled down: as §1
A short description of data set [10]: Drug uptake in nucleolus of human HeLa cells assessed as drug accumulation at 1 uM measured after 30 mins by confocal microscopic analysis. In kind it is ADME, subcellular. The following applies: 0.5 h. The method, boiled down: as §2
The test system of data set [11] is HeLa. Nature of the data set: Induction of apoptosis in human HeLa cells assessed as increase in early apoptotic cells at 0.5 uM preincubated for 30 mins in dark followed by irradiation for 1 hr and measured after 24 hrs by Annexin V-FITC/ Propidium iodide staining based flow cytometry analysis. In kind it is functional, cell-based. The following applies: time 25.5 hrs. The method, boiled down:
(§3)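 HeLa cells were seeded at 1.5 × 10^5/well overnight and treated for 0.5 h, with or without 1 h visible-light irradiation, followed by 24 h recovery. Cells were trypsinized, resuspended in binding buffer, labelled with FITC-Annexin V and propidium iodide for 15 min at room temperature in the dark, and analysed by flow cytometry. Cisplatin (30 μM) served as positive control.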

Data set [12] has as its system HeLa. Nature of the data set: Induction of apoptosis in human HeLa cells assessed as increase in early apoptotic cells at 0.5 uM incubated for 30 mins in dark measured after 24 hrs by Annexin V-FITC/ Propidium iodide staining based flow cytometry analysis. The following applies: time 24.5 hrs. It is filed as functional, cell-based. A digest of the protocol: as §3

Data set [13] is described as follows: Induction of singlet oxygen generation in air-saturated DCM solution assessed as reduction in 1,3-diphenylisobenzofuran absorption irradiated with 505 nanometer green light by DPBF-based assay. It is filed as functional.
In data set [14] the test system is HeLa. Nature of the data set: Induction of autophagy in human HeLa cells assessed as increase in MDC-positive autophagic vesicles at 0.5 uM preincubated for 30 mins followed by light irradiation for 1 hr and further incubated for 6 hrs in drug-free medium by MDC staining based confocal microscopic analysis. In kind it is functional, cell-based. The following applies: time 1.5 hrs. The method, boiled down:
(§4)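 HeLa cells were seeded at 1.5 × 10^4 cells/cm2 in chamber slides and given 0.5 h compound incubation, then 1 h visible-light irradiation. Medium was replaced for a 6 h recovery. Cells were stained with monodansylcadaverine (0.05 mM in PBS, 10 min, 310 K) and imaged by confocal microscopy (ex 405 nm). Vacuoles were counted in at least 10 cells from two experiments. Controls were starvation in EBSS for 2 h and resveratrol 50 μM for 2 h.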

Data set [15] deals with HeLa. Nature of the data set: Induction of superoxide anion generation in human HeLa cells assessed as increase in DHE fluorescence at 5 uM incubated for 1 hr in dark followed by irradiation with visible light for 1 hr under hypoxic condition in presence of tiron by DHE staining based flow cytometric analysis. As to conditions: time 2.0 hrs.
For data set [16], the system named is HeLa. Nature of the data set: Effect on cell cycle distribution in human HeLa cells assessed as reduction in G1 phase population at 0.5 uM preincubated for 30 mins in dark followed by light irradiation for 1 hr by RNase/propidium iodide staining based FACS analysis. In kind it is functional. As to conditions: time 1.5 hrs. The method, boiled down:
(§5)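 HeLa cells were seeded at 1.5 × 10^5/well and treated for 0.5 h, with or without 1 h visible-light irradiation, followed by 24 h recovery. Cells were fixed in ice-cold 70% ethanol for 1 h and stained with PI (40 μg/mL) plus RNase (1 μg/mL) for 30 min at 310 K. Analysis was by flow cytometry in the FL2-A channel. At least two independent experiments, n = 3.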

For data set [17], the system named is HeLa. Nature of the data set: Induction of mitochondrial membrane potential loss in human HeLa cells at 0.5 uM measured after 24 hrs by JC-1 dye-based flow cytometric analysis. In kind it is functional, cell-based. A digest of the protocol:
(§6)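 HeLa cells were seeded at 1.5 × 10^5 in 12-well plates for 24 h and treated for 24 h. Vehicle control held 0.4% DMSO and antimycin A (50 μM) served as positive control. Cells were stained with JC-1 (1 μM, 20 min) and analysed by flow cytometry (10^4 events; ex 488 nm; green 530 nm and red 585 nm channels). At least two independent experiments.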

Data set [18] can be described thus: Drug uptake in human HeLa cells at 1 uM incubated for 30 mins by confocal microscopic analysis. It is filed as ADME, cell-based. As to conditions: 0.5 h. The method, boiled down: as §2
The subject of data set [19] is HeLa. Nature of the data set: Induction of ROS generation in human HeLa cells at 5 uM incubated for 1 hr in dark followed by irradiation with visible light for 1 hr under normoxic condition in presence of NaN3 by DCFH-DA staining based flow cytometric analysis. In kind it is functional, cell-based. The following applies: time 2.0 hrs. The method, boiled down:
as §1

The subject of data set [20] is HeLa. Nature of the data set: Effect on cell cycle distribution in human HeLa cells at 5 uM incubated for 30 mins in dark by RNase/propidium iodide staining based FACS analysis. It is filed as functional. A digest of the protocol: as §5
In data set [21] the test system is HeLa. Nature of the data set: Induction of apoptosis in human HeLa cells assessed as increase in total apoptotic cells at 5 uM preincubated for 30 mins in dark followed by irradiation for 1 hr and measured after 24 hrs by Annexin V-FITC/ Propidium iodide staining based flow cytometry analysis. It is filed as functional, cell-based. The following applies: time 25.5 hrs. A digest of the protocol:
as §3

The test system of data set [22] is HeLa. Nature of the data set: Induction of autophagy in human HeLa cells assessed as increase in MDC-positive autophagic vesicles at 5 uM preincubated for 30 mins followed by light irradiation for 1 hr and further incubated for 6 hrs in drug-free medium by MDC staining based confocal microscopic analysis. It is filed as functional, cell-based. As to conditions: time 1.5 hrs. The method, boiled down: as §4

In data set [23] the test system is HeLa. Nature of the data set: Effect on cell cycle distribution in human HeLa cells assessed as reduction in G1 phase population at 5 uM preincubated for 30 mins in dark followed by light irradiation for 1 hr by RNase/propidium iodide staining based FACS analysis. It is filed as functional. The following applies: time 1.5 hrs. A digest of the protocol: as §5

Data set [24] in a line: Phototoxicity index, ratio of IC50 for cytotoxicity against human HeLa cells assessed as reduction in cell viability in dark under hypoxic condition to IC50 for phototoxicity against human HeLa cells upon LED light irradiation under hypoxic condition. In kind it is toxicity, cell-based. The method, boiled down: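 Phototoxic index is the dark IC50 over the irradiated IC50 in HeLa cells. Both come from the MTT schedule of 1 h dark incubation plus 1 h visible-LED irradiation, then recovery in drug-free medium, run under 21% or 2% O2 as stated in the line.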

In data set [25] the test system is HeLa. Nature of the data set: Induction of mitochondrial membrane potential loss in human HeLa cells at 5 uM measured after 24 hrs by JC-1 dye-based flow cytometric analysis. In kind it is functional, cell-based. The method, boiled down:
as §6

Activity calls are given as the source filed them. The rule behind the calls is not given here. Some results are limits rather than exact numbers.

On to `CN(C)c1ccc2c(c1)O/C(=C(/C#N)c1cc[n+](C)cc1)C=C2C(F)(F)F`, for which the selectivity ratio in data set [1] is greater than 5.1.

For the molecule `CCN(CC)c1ccc2c(c1)O/C(=C(/C#N)c1cc[n+](CC(=O)NCCCN)cc1)C=C2C`, in data set [1], the selectivity ratio was greater than 2.4.

On to `CCN(CC)c1ccc2c(c1)O/C(=C(/C#N)c1cc[n+](CC(=O)NCCCNC(=O)OC(C)(C)C)cc1)C=C2C`, for which the selectivity ratio in [2] was 2.7.

As for `CCCCCC[n+]1ccc(/C(C#N)=C2/C=C(C)c3ccc(N(CC)CC)cc3O2)cc1`, the outcome in [3], in data set [4], in data set [5], in data set [6], in data set [7] and in data set [9] was inactive. Moreover, the result in data set [15] and in data set [19] was inactive. Besides, the selectivity ratio in [2] came to 1.1. The Drug uptake entry in data set [8] is “Active”; in [10], “Not Active”; in [18], “Active”. Further, the outcome in [11], in data set [12], in [13], in [14], in [16] and in [17] was Active.

`CCN(CC)c1ccc2c(c1)O/C(=C(/C#N)c1cc[n+](CC(F)(F)F)cc1)C=C2C`: the result in data set [20], in data set [3], in [4], in [7], in data set [22] and in data set [9] was inactive. For the same molecule, the outcome in [25] and in [19] was inactive. For the same molecule, the selectivity ratio in data set [2] turned out to be 4.3. Also, the outcome in data set [6], in data set [21], in data set [13], in [15] and in data set [23] was Active. The Drug uptake entry in data set [8], in [10] and in data set [18] was “Active” each time. Besides, in [24], the “Ratio IC50” value amounted to 4.7.

(Values after ChEMBL document CHEMBL5032534, “COUPY Coumarins as Novel Mitochondria-Targeted Photodynamic Therapy Anticancer Agents” (J Med Chem, 2021).)
